For 20 compounds, viability, differential viability (reversal) and inhibition results are on record in PubChem BioAssay.

Structures are written as SMILES. Calls of active or inactive are those of the source. Rule as the data show it, unless noted: active = inhibition above about 30%; inactive = the rest.

The term viability denotes a read-out of living cells in per cent, often relative to untreated cells. The inhibition is the relative decrease from the control value, in per cent.

Assay [1] in a line: HUVEC growth inhibition – cell-based, human, primary screen (AID 575;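 active = viability at or below 30% in both replicate assays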;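 also: 100% = median of untreated cell wells with 0.1% DMSO on each plate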). The following applies: HUVEC proliferation, CellTiter-Glo luminescence, 72 h; at 10 µM; stronger effect = lower value. An outline of the steps: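 System: primary human umbilical vein endothelial cells; Quantity: 1250 endothelial cells in each well; Buffer or medium: supplemented EBM, 2% fetal bovine serum; Doses: one dose, 10 µM final, 0.1% DMSO; Incubation: 72 h compound incubation; Technique: ATP-based CellTiter-Glo luminescent read; Evaluation: percent of median DMSO-control luminescence; Controls: vehicle and MePR control wells.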
(In general: ATP-based viability assays read luminescence as a measure of living cells.)

Assay [2] in a line: H69AR cell proliferation blockers – human, duplicate replicates, primary screen (AID 580;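 active = viability at or under a set limit in both replicates, limit being median viability minus 3 SD, cut at about 48% in these data, passing the limit was not always enough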;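 also: 100% = mean luminescence of untreated wells and 0% = no signal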). To be noted: H69AR lung tumor cells viability, ATP luminescence, 72 h; at 10 µM; stronger effect = lower value.
Assay [3] is described as follows: MRP1 drug-resistance reversers in H69AR cells – cell-based, doxorubicin co-treatment, pilot screen (AID 601;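 active = viability loss from added drug above about 55%, and viability with drug at most 40%, in both replicates, limit read from the data, passing the limit was not always enough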). The following applies: CellTiter-Glo, 72 h, at 10 µM; for differential viability (reversal): stronger effect = higher value.
A short description of assay [4]: yeast transport mutant growth inhibition pilot in 384-well plates, post-Golgi transport modulator project (AID 636; in the data active = inhibition above about 31%). To be noted: absorbance 615 nm, about 18 h, stronger effect = higher value.
Assay [5] can be described thus: growth suppression of yeast trafficking mutant, preliminary HTS, modulators of trafficking downstream of Golgi apparatus project, 1536-format plate, OD 615 nm (AID 637). To be noted: yeast transport mutant growth, absorbance 615 nm, 18 h; stronger effect = higher value.
Setting [6] is: H69AR cells + 2 uM doxorubicin, measured here: viability with 2 uM doxorubicin, stronger effect = lower value.
Setting [7] is: H69AR cells, compound alone cytotoxicity.

In the case of `Cc1cccc2cc(C#N)c(SCCN3CCCCC3)nc12`, the viability in assay [1] is 61.8% (inactive); in assay [2], 68.2% (inactive); in assay [3] (setting [6]), 78.2%; in assay [3] (setting [7]), 68.2%. Moreover, the differential viability (reversal) in assay [3] (H69AR cells + 2 uM doxorubicin) is -10% (inactive). The inhibition in assay [4] is 1.35% (inactive); in assay [5], -0.18% (inactive).

Regarding `O=C(NCC1CCCO1)C1CC(c2ccc(Cl)c(Cl)c2)=NO1` (stereo not given), the viability in assay [1] was 111% (inactive); in assay [2], 104% (inactive); in assay [3] (setting [6]), 105%; in assay [3] (setting [7]), 104%. Also, the differential viability (reversal) in assay [3] (H69AR cells + 2 uM doxorubicin) was -1.44% (inactive). Moreover, the inhibition in assay [4] was -0.13% (inactive); in assay [5] it was -8.1% (inactive).

Regarding `O=C(NCc1n[nH]c(=S)n1-c1ccc(F)cc1)c1ccco1`, the viability was 102% (inactive) in assay [1], 96.2% (inactive) in assay [2], 89.2% in assay [3] (setting [6]) and 96.2% in assay [3] (setting [7]). Moreover, the differential viability (reversal) in assay [3] (H69AR cells + 2 uM doxorubicin) is 6.98% (inactive). The inhibition in assay [4] was -0.53% (inactive); in assay [5], -1.11% (inactive).

Take `COc1ccc(C2C3=C(OC(C)=O)c4ccccc4C3=Nc3c2c(=O)n(C)c(=O)n3C)cc1` (stereo not given): the viability in assay [1] was 65.4% (inactive); in assay [2], 74.1% (inactive); in assay [3] (setting [6]), 73.7%; in assay [3] (setting [7]) it was 74.1%. Further, the differential viability (reversal) in assay [3] (H69AR cells + 2 uM doxorubicin) was 0.425% (inactive). Besides, the figures for the inhibition in assay [4] and in assay [5] were -4% (inactive) and 0.79% (inactive), respectively.

Regarding `CC12C(=O)N(CCC(=O)O)C(=O)C1C1C=CC2C1` (stereo not given), the viability was 107% (inactive) in assay [1], 89.6% (inactive) in assay [2], 91% in assay [3] (setting [6]) and 89.6% in assay [3] (setting [7]). Further, the differential viability (reversal) in assay [3] (H69AR cells + 2 uM doxorubicin) was -1.44% (inactive). Besides, the inhibition is -2.37% (inactive) in assay [4] and 2.86% (inactive) in assay [5].

As for `COCc1[nH]nc2c1C(C1C=CCCC1)C(C#N)=C(N)O2` (stereo not given), the viability is 68.9% (inactive) in assay [1], 94.6% (inactive) in assay [2], 98.8% in assay [3] (setting [6]) and 94.6% in assay [3] (setting [7]). The differential viability (reversal) in assay [3] (H69AR cells + 2 uM doxorubicin) was -4.19% (inactive). The inhibition is -2.5% (inactive) in assay [4] and -1.11% (inactive) in assay [5].

With `Cc1ccc(C)c(Cn2c(=O)n(CCC(=O)NCc3ccco3)c(=O)c3sccc32)c1`, the viability was 74.6% (inactive) in assay [1], 87.7% (inactive) in assay [2], 87.7% in assay [3] (setting [6]) and 87.7% in assay [3] (setting [7]). For the same compound, the differential viability (reversal) in assay [3] (H69AR cells + 2 uM doxorubicin) is -0.04% (inactive). For the same compound, the inhibition in assay [4] is -2.86% (inactive); in assay [5], -0.63% (inactive).

On to `O=C(c1cc(-c2cccs2)on1)N1CCc2ccccc2C1`, for which the viability in assay [1] is 103% (inactive); in assay [2], 104% (inactive); in assay [3] (setting [6]), 81.8%; in assay [3] (setting [7]), 104%. Further, the differential viability (reversal) in assay [3] (H69AR cells + 2 uM doxorubicin) is 21.8% (inactive). Further, the figures for the inhibition in assay [4] and in assay [5] were -2.24% (inactive) and -0.48% (inactive), respectively.

In the case of `COc1cc(NC(=O)Nc2cccc(Cl)c2)c(OC)cc1NC(=O)CN1CCCCC1`, the viability in assay [1] was 20.3% (active); in assay [2] it was 3.06% (active); in assay [3] (setting [6]) it was 13%; in assay [3] (setting [7]), 3.06%. Besides, in assay [3] (H69AR cells + 2 uM doxorubicin), the differential viability (reversal) was -9.94% (inactive). Moreover, the inhibition was -6.27% (inactive) in assay [4] and -0.95% (inactive) in assay [5].

Turning to `O=C(O)C1CC=CCC1C(=O)Nc1cccc(C(=O)N2CCCCC2)c1` (stereo not given), the viability is 107% (inactive) in assay [1], 91.9% (inactive) in assay [2], 84.2% in assay [3] (setting [6]) and 91.9% in assay [3] (setting [7]). For the same compound, in assay [3] (H69AR cells + 2 uM doxorubicin), the differential viability (reversal) was 7.67% (inactive). Besides, the inhibition in assay [4] is -5.2% (inactive); in assay [5], 9.21% (inactive).

Consider `CC(C)(CSc1nncn1N)NS(=O)(=O)c1ccc(Cl)cc1`, for which the viability in assay [1] was 91.9% (inactive); in assay [2], 98.3% (inactive); in assay [3] (setting [6]), 96.7%; in assay [3] (setting [7]), 98.3%. Further, in assay [3] (H69AR cells + 2 uM doxorubicin), the differential viability (reversal) was 1.6% (inactive). Also, the inhibition is -2.27% (inactive) in assay [4] and -0.79% (inactive) in assay [5].

For the compound `COc1ccc(-c2noc(C3CCCN(C(=O)CCc4ccccc4)C3)n2)cc1` (stereo not given), the viability in assay [1] was 68.3% (inactive); in assay [2], 84.3% (inactive); in assay [3] (setting [6]), 90%; in assay [3] (setting [7]), 84.3%. Besides, in assay [3] (H69AR cells + 2 uM doxorubicin), the differential viability (reversal) is -5.7% (inactive). For the same compound, the inhibition in assay [4] is -1.97% (inactive); in assay [5] it was 11.1% (inactive).

As for `Cc1cccc(NC(=O)CCn2ccnc2C)c1`, the viability in assay [1] is 98.8% (inactive); in assay [2] it was 92.3% (inactive); in assay [3] (setting [6]) it was 88.4%; in assay [3] (setting [7]) it was 92.3%. Besides, the differential viability (reversal) in assay [3] (H69AR cells + 2 uM doxorubicin) was 3.98% (inactive). Besides, the inhibition in assay [4] is -1.95% (inactive); in assay [5], 0.79% (inactive).

With `CC(C)Cc1nc2oc3c(N4CCN(CCO)CC4)ncnc3c2c2c1CCCC2`, the viability in assay [1] is 52.4% (inactive); in assay [2], 42.6% (active); in assay [3] (setting [6]) it was 54.7%; in assay [3] (setting [7]), 42.6%. In addition, in assay [3] (H69AR cells + 2 uM doxorubicin), the differential viability (reversal) was -12.1% (inactive). In addition, the inhibition is -0.26% (inactive) in assay [4] and -6.33% (inactive) in assay [5].

Consider `O=C(Nc1nc2ccc(S(=O)(=O)N3CCCC3)cc2s1)C1CCCO1` (stereo not given), for which the viability in assay [1] was 109% (inactive); in assay [2], 97.7% (inactive); in assay [3] (setting [6]) it was 93.9%; in assay [3] (setting [7]), 97.7%. For the same compound, in assay [3] (H69AR cells + 2 uM doxorubicin), the differential viability (reversal) was 3.71% (inactive). Besides, the inhibition in assay [4] was -2.76% (inactive); in assay [5] it was 0% (inactive).

On to `Cn1c(COc2ccccc2)nnc1SCC(=O)Nc1ccc(N2CCOCC2)c(Cl)c1`, for which the viability is 94.4% (inactive) in assay [1], 94.4% (inactive) in assay [2], 82.8% in assay [3] (setting [6]) and 94.4% in assay [3] (setting [7]). For the same compound, the differential viability (reversal) in assay [3] (H69AR cells + 2 uM doxorubicin) is 11.6% (inactive). Further, the inhibition in assay [4] is -7.37% (inactive); in assay [5], -0.48% (inactive).

For the compound `CCOc1ccc(CNc2ccc3c(c2)ncn3C)cc1`, the viability in assay [1] is 106% (inactive); in assay [2] it was 93.2% (inactive); in assay [3] (setting [6]) it was 89.5%; in assay [3] (setting [7]), 93.2%. Besides, in assay [3] (H69AR cells + 2 uM doxorubicin), the differential viability (reversal) is 3.64% (inactive). The inhibition in assay [4] is -3.73% (inactive); in assay [5], -6.83% (inactive).

For the compound `CCn1c(=N)n(CC(=O)C23CC4CC(CC(C4)C2)C3)c2ccccc21`, the viability in assay [1] is 4.87% (active); in assay [2], 83.1% (inactive); in assay [3] (setting [6]), 83.2%; in assay [3] (setting [7]) it was 83.1%. The differential viability (reversal) in assay [3] (H69AR cells + 2 uM doxorubicin) was -0.145% (inactive). Moreover, the inhibition in assay [4] is -5.27% (inactive); in assay [5] it was 15.3% (inactive).

For the compound `Cc1cc(C)c(C#N)c(SCc2ccc(C#N)cc2)n1`, the viability in assay [1] was 44.7% (inactive); in assay [2], 68.5% (inactive); in assay [3] (setting [6]) it was 75.6%; in assay [3] (setting [7]) it was 68.5%. Moreover, the differential viability (reversal) in assay [3] (H69AR cells + 2 uM doxorubicin) is -7.06% (inactive). The results for the inhibition in assay [4] and in assay [5] were -2.27% (inactive) and -2.86% (inactive), respectively.

For the compound `COc1cccc(-c2nc(-c3ccc(NC(=O)Cc4ccccc4OC)cc3)no2)c1`, the viability was 85.3% (inactive) in assay [1], 90.6% (inactive) in assay [2], 77.8% in assay [3] (setting [6]) and 90.6% in assay [3] (setting [7]). Also, the differential viability (reversal) in assay [3] (H69AR cells + 2 uM doxorubicin) was 12.8% (inactive). Moreover, the inhibition in assay [4] is 9.09% (inactive); in assay [5] it was -0.95% (inactive).
